Results as given in ChEMBL document CHEMBL1136720, “Orally active, antimalarial, anticancer, artemisinin-derived trioxane dimers with high stability and efficacy” (J Med Chem, 2003).

What was measured:
[1] = system: Plasmodium falciparum; experiment: In vitro antimalarial activity against chloroquine-sensitive Plasmodium falciparum NF 54; type: functional, organism-based
Outline: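 In vitro test run in quadruplicate for each set, with the value taken from a fitted dose–response curve. Artemisinin was run as a concurrent control (n = 10).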

[2] = system: Mus musculus; experiment: In vivo antimalarial activity in mice (Mus musculus) infected with Plasmodium berghei NY malaria parasite after intravenous administration for 4 days; type: functional; settings: 96 h
Outline: (§1)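 Mice infected with P. berghei NY were given drug intravenously or orally (per line) daily for 4 days, following a published protocol. The work was run as two separate groups of experiments, each with its own reference drugs.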

[3] = system: Mus musculus; experiment: In vivo antimalarial activity in mice (Mus musculus) infected with Plasmodium berghei NY malaria parasite after oral administration for 4 days; type: functional; settings: 96 h; outline: as §1
[4] = system: Mus musculus; experiment: In vivo antimalarial activity in mice (Mus musculus) infected with Plasmodium berghei NY malaria parasite after intravenous administration determined as parasite suppression at 10 mg/kg; type: functional; outline: as §1
[5] = system: Mus musculus; experiment: In vivo antimalarial activity in mice (Mus musculus) infected with Plasmodium berghei NY malaria parasite after oral administration determined as parasite suppression at 10 mg/kg; type: functional; outline: as §1
[6] = system: Mus musculus; experiment: In vivo antimalarial activity in mice (Mus musculus) infected with Plasmodium berghei NY malaria parasite after intravenous administration for 4 days (Experiment 1); type: functional; settings: 96 h; outline: as §1
[7] = system: Mus musculus; experiment: In vivo antimalarial activity in mice (Mus musculus) infected with Plasmodium berghei NY malaria parasite after intravenous administration for 4 days (Experiment 2); type: functional; settings: 96 h; outline: as §1
[8] = system: Mus musculus; experiment: In vivo antimalarial activity in mice (Mus musculus) infected with Plasmodium berghei NY malaria parasite after intravenous administration determined as parasite suppression at 10 mg/kg (Experiment 1); type: functional; outline: as §1
[9] = system: Mus musculus; experiment: In vivo antimalarial activity in mice (Mus musculus) infected with Plasmodium berghei NY malaria parasite after intravenous administration determined as parasite suppression at 10 mg/kg (Experiment 2); type: functional; outline: as §1
[10] = system: Mus musculus; experiment: In vivo antimalarial activity in mice (Mus musculus) infected with Plasmodium berghei NY malaria parasite after oral administration for 4 days (Experiment 1); type: functional; settings: 96 h
Outline: (§2)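 P. berghei NY-infected mice given the compound orally once daily for 4 days, following a previously published protocol. Two separate groups of experiments were run, each with its own concurrent reference drugs.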

[11] = system: Mus musculus; experiment: In vivo antimalarial activity in mice (Mus musculus) infected with Plasmodium berghei NY malaria parasite after oral administration for 4 days (Experiment 2); type: functional; settings: 96 h; outline: as §2
[12] = system: Mus musculus; experiment: In vivo antimalarial activity in mice (Mus musculus) infected with Plasmodium berghei NY malaria parasite after oral administration determined as parasite suppression at 10 mg/kg (Experiment 1); type: functional
Outline: (§3)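 P. berghei NY-infected mice dosed orally at 10 mg/kg body weight, following a previously published protocol. Read-out is % suppression of parasite growth. Two separate groups of experiments were run, each with its own concurrent reference drugs.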

[13] = system: Mus musculus; experiment: In vivo antimalarial activity in mice (Mus musculus) infected with Plasmodium berghei NY malaria parasite after oral administration determined as parasite suppression at 10 mg/kg (Experiment 2); type: functional; outline: as §3

Question: With `C[C@@H]1CC[C@H]2[C@@H](C)C(CC(CO)CC3OC4O[C@]5(C)CC[C@H]6[C@H](C)CC[C@@H]([C@H]3C)C46OO5)OC3O[C@]4(C)CCC1C32OO4` (stereo partly specified) as the compound, how does the IC50 [1] read?
Answer: 0.87 nM

Question: With `C[C@@H]1CC[C@H]2[C@@H](C)C(CC(O)(COC(=O)CCC(=O)O)CC3OC4O[C@]5(C)CC[C@H]6[C@H](C)CC[C@@H]([C@H]3C)C46OO5)OC3O[C@]4(C)CCC1C32OO4` (stereo partly specified) [TERTIARY ALCOHOL PRIMARY SUCCINATEESTER] as the compound, how does the ED50 [2] read?
Answer: 2.4 mg/kg/day

Question: What about the ED90 [2] of the same compound?
Answer: 11 mg/kg/day

Question: What about the ED50 [3] of the same compound?
Answer: 4.8 mg/kg/day

Question: What about the ED90 [3] of the same compound?
Answer: 34 mg/kg/day

Question: And the Parasite suppression [4]?
Answer: 83.4%

Question: What about the Parasite suppression [5] of the same compound?
Answer: 55.4%

Question: And the IC50 [1]?
Answer: 3 nM

Question: What does the source list for `C[C@@H]1[C@H](OCc2ccc(C(=O)O)cc2)O[C@@H]2O[C@@]3(C)CC[C@@H]4[C@@H](C)CC[C@@H]1[C@]24OO3` (stereo in doubt) [ARTELINIC ACID]?
Answer: ED50 [6]: 11 mg/kg/day; ED90 [6]: 25 mg/kg/day; ED50 [7]: 5.6 mg/kg/day; ED90 [7]: 43 mg/kg/day; Parasite suppression [8]: 54.7%; Parasite suppression [9]: 42.4%

Question: How did the ED50 [2] turn out when `C[C@@H]1CC[C@H]2[C@@H](C)C(CC(O)(CC3OC4O[C@]5(C)CC[C@H]6[C@H](C)CC[C@@H]([C@H]3C)C46OO5)CS(=O)(=O)c3ccc(C(=O)O)cc3)OC3O[C@]4(C)CCC1C32OO4` (stereo partly specified) was run?
Answer: 2.7 mg/kg/day

Question: What about the ED90 [2] of the same compound?
Answer: 10 mg/kg/day

Question: What about the ED50 [3] of the same compound?
Answer: 7.5 mg/kg/day

Question: And the ED90 [3]?
Answer: 35 mg/kg/day

Question: What about the Parasite suppression [4] of the same compound?
Answer: 83.4%

Question: What about the Parasite suppression [5] of the same compound?
Answer: 46.1%

Question: What about the IC50 [1] of the same compound?
Answer: 2.4 nM

Question: Which IC50 [1] does the source give for `C[C@@H]1CC[C@H]2[C@@H](C)C(CC3(CC4OC5O[C@]6(C)CC[C@H]7[C@H](C)CC[C@@H]([C@H]4C)C57OO6)CO3)OC3O[C@]4(C)CCC1C32OO4` (stereo partly specified) here?
Answer: 2.8 nM

Question: For `C[C@H]1[C@@H](CC(O)(CO)C[C@H]2O[C@@H]3O[C@]4(C)CC[C@H]5[C@H](C)CC[C@@H]([C@H]2C)[C@@]35OO4)O[C@@H]2O[C@]3(C)CC[C@H]4[C@H](C)CC[C@@H]1[C@@]24OO3` (stereo partly specified), which IC50 [1] is on record?
Answer: 0.59 nM

Question: How did the IC50 [1] turn out when `C[C@@H]1CC[C@H]2[C@@H](C)C(=O)O[C@@H]3O[C@@]4(C)CC[C@@H]1[C@]32OO4` [ARTEMISININ] was run?
Answer: 9 nM

Question: With `C=C(CC1OC2O[C@]3(C)CCC4[C@H](C)CC[C@@H]([C@H]1C)C24OO3)CC1OC2O[C@]3(C)CC[C@H]4[C@H](C)CC[C@@H]([C@H]1C)C24OO3` (stereo partly specified) as the compound, how does the IC50 [1] read?
Answer: 24 nM

Question: Which IC50 [1] does the source give for `C[C@@H]1CC[C@H]2[C@@H](C)C(CC(O)(CC3OC4O[C@]5(C)CC[C@H]6[C@H](C)CC[C@@H]([C@H]3C)C46OO5)c3ccc(C(=O)O)cc3)OC3O[C@]4(C)CCC1C32OO4` (stereo partly specified) here?
Answer: 2.1 nM

Question: What does the source list for `C[C@H]1[C@H](OC(=O)CCC(=O)[O-])O[C@@H]2O[C@@]3(C)CC[C@H]4[C@H](C)CC[C@@H]1[C@@]24OO3.[Na+]` [SODIUM ARESUNATE]?
Answer: ED50 [10]: 10 mg/kg/day; ED90 [10]: 39 mg/kg/day; ED50 [11]: 5.5 mg/kg/day; ED90 [11]: 70 mg/kg/day; Parasite suppression [12]: 52.8%; Parasite suppression [13]: 50.9%

Question: For `C[C@@H]1CC[C@H]2[C@@H](C)C(CC(=O)CC3OC4O[C@]5(C)CC[C@H]6[C@H](C)CC[C@@H]([C@H]3C)C46OO5)OC3O[C@]4(C)CCC1C32OO4` (stereo partly specified), which IC50 [1] is on record?
Answer: 0.91 nM

Question: How did the IC50 [1] turn out when `C[C@@H]1CC[C@H]2[C@@H](C)C(CC(COC(=O)c3ccncc3)CC3OC4O[C@]5(C)CC[C@H]6[C@H](C)CC[C@@H]([C@H]3C)C46OO5)OC3O[C@]4(C)CCC1C32OO4` (stereo partly specified) was run?
Answer: 1.7 nM

Question: With `C[C@@H]1CC[C@H]2[C@@H](C)C(CC(COC(=O)CCC(=O)O)CC3OC4O[C@]5(C)CC[C@H]6[C@H](C)CC[C@@H]([C@H]3C)C46OO5)OC3O[C@]4(C)CCC1C32OO4` (stereo partly specified) as the compound, how does the ED50 [2] read?
Answer: 2.2 mg/kg/day

Question: What about the ED90 [2] of the same compound?
Answer: 6.3 mg/kg/day

Question: And the ED50 [3]?
Answer: 9 mg/kg/day

Question: And the ED90 [3]?
Answer: 15 mg/kg/day

Question: What about the Parasite suppression [4] of the same compound?
Answer: 81%

Question: What about the Parasite suppression [5] of the same compound?
Answer: 79.2%

Question: And the IC50 [1]?
Answer: 2 nM
